What all share (assay type): functional
For assay [1], the species on record is Homo sapiens. Briefly: Ability of 1 mM to reduce affinity of hemoglobin for oxygen is assessed from 50% partial pressure of oxygen in intact red cells. The essentials: (§1)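 Intact red cells: 30-µL aliquots of fresh heparinized normal whole blood added to 5 mL of compound diluted in 0.1 M HEPES, pH 7.4; final hemoglobin 12.5 ± 0.5 µM by spectrophotometry. Equilibrated 30 min at 37 °C, then oxygenated in the instrument chamber. P50 (mmHg PO2 at 50% deoxygenation) read from the O2-dissociation curve. Initial screen at 1 mM in duplicate.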

The species entered for assay [2] is Homo sapiens. Briefly: Ability of 1 mM to reduce affinity of hemoglobin for oxygen is assessed from 50% partial pressure of oxygen in membrane free hemoglobin solution. The essentials: (§2)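 Membrane-free hemoglobin: erythrocytes washed five times in 0.15 M NaCl, lysed in 5 volumes of water, filtered through paper and then down to 0.22 µm. Compound dissolved in 0.1 M HEPES, pH 7.4, hemoglobin added to a final 12.5 ± 0.5 µM, incubated 30 min at 37 °C. P50 taken from the O2-dissociation curve. Initial screen at 1 mM in duplicate.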

The target in assay [3] is Hemoglobin HbA (Homo sapiens) (UniProt P69905+P68871). Kind of assay: Ratio of effect of compound on affinity of hemoglobin for oxygen to that of control. The essentials: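 Mean P50 with compound divided by mean P50 of the respective controls. P50 measured from O2-dissociation curves at 37 °C after 30 min in 0.1 M HEPES, pH 7.4, with hemoglobin at 12.5 ± 0.5 µM, in intact red cells or membrane-free hemoglobin.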
Hemoglobin HbA (Homo sapiens), sequence (P68871 2-147 partner limits assumed): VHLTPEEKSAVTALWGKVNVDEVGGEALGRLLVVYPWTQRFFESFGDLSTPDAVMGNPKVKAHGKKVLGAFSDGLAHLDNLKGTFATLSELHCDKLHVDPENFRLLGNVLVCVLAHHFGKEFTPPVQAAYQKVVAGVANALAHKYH
Hemoglobin HbA (Homo sapiens), sequence (P69905 2-142 limits assumed): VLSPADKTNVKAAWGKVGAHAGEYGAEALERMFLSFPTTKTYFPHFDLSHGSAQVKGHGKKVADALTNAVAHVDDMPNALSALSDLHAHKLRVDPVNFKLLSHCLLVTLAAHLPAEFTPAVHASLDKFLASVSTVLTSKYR

The species entered for assay [4] is Homo sapiens. Briefly: Ability of 0.5 mM to reduce affinity of hemoglobin for oxygen is assessed from 50% partial pressure of oxygen in intact red cells. Put shortly:
as §1

The species named for assay [5] is Homo sapiens. Kind of assay: Ability of 0.5 mM to reduce affinity of hemoglobin for oxygen is assessed from 50% partial pressure of oxygen in membrane free hemoglobin solution. The essentials:
as §2

For assay [6], the species on record is Homo sapiens. Kind of assay: Ability of 0.2 mM to reduce affinity of hemoglobin for oxygen is assessed from 50% partial pressure of oxygen in intact red cells. The essentials: as §1
The species entered for assay [7] is Homo sapiens. Kind of assay: Ability of 0.2 mM to reduce affinity of hemoglobin for oxygen is assessed from 50% partial pressure of oxygen in membrane free hemoglobin solution. Put shortly:
as §2

For assay [8], the species on record is Homo sapiens. Briefly: Ability of 1 mM compound to reduce affinity of hemoglobin for oxygen is assessed from 50% partial pressure of oxygen in intact red cells. The essentials:
as §1

Assay [9] is filed under the species Homo sapiens. Kind of assay: Ability of 0.05 mM to reduce affinity of hemoglobin for oxygen is assessed from 50% partial pressure of oxygen in intact red cells. Put shortly: as §1
For assay [10], the species on record is Homo sapiens. Kind of assay: Ability of 0.1 mM to reduce affinity of hemoglobin for oxygen is assessed from 50% partial pressure of oxygen in intact red cells. The essentials: as §1
Assay [11] is filed under the species Homo sapiens. Kind of assay: Ability of 0.05 mM to reduce affinity of hemoglobin for oxygen is assessed from 50% partial pressure of oxygen in membrane free hemoglobin solution. Put shortly: as §2
Assay [12] is filed under the species Homo sapiens. Briefly: Ability of 0.1 mM to reduce affinity of hemoglobin for oxygen is assessed from 50% partial pressure of oxygen in membrane free hemoglobin solution. Put shortly: as §2

Several values for one entry are separate records, joined by “and”; a condition that tells them apart may be missing. Identical values can stand only once.

For `CC(C)(Oc1ccc(NC(=O)Nc2ccc3c(c2)OCO3)cc1)C(=O)O`, the P50 was 9.5 mmHg in assay [1] and 14 mmHg in assay [2]. The Ratio in assay [3] is 2.15 and 1.05.
For the compound `CC(C)(Oc1ccc(CCNC(=O)c2cc(Cl)cc(Cl)c2)cc1)C(=O)O`, the P50 in [4] is 17.75 mmHg; in assay [1], 22.75 mmHg; in assay [5], 10 mmHg; in assay [2], 12.5 mmHg. The Ratio in [3] was 1.78 and 1.42 and 2.33.
With `CC(C)(Oc1ccc(NC(=O)Nc2ccc(Cl)c(Cl)c2)cc1)C(=O)O`, the P50 in [4] was determined as 23.5 mmHg; in assay [6] it was 15.5 mmHg; in assay [7] it was 14.2 mmHg; in [5] it was 28.5 mmHg. The Ratio in assay [3] was 2.29 [middle of 4 runs].
Regarding `CC(C)(Oc1ccc(NC(=O)Nc2ccccc2O)cc1)C(=O)O`, the P50 in [2] was determined as 12.5 mmHg; in [8], 10 mmHg. Further, in [3], the Ratio is 1.91 and 1.42.
Regarding `CC(C)(Oc1ccc(NC(=O)Nc2ccc(F)cc2)cc1)C(=O)O`, the figures for the P50 in [2] and in [8] were 18 mmHg and 12.5 mmHg, respectively. Further, the Ratio in assay [3] is 2 and 1.38.
`O=C(O)COc1ccc(NC(=O)Nc2ccc(Cl)c(Cl)c2)cc1`: the P50 worked out at 13 mmHg in [4], 11.5 mmHg in assay [6], 8 mmHg in assay [7] and 10 mmHg in assay [5]. Also, in assay [3], the Ratio was 1.14 [middle of 4 runs].
On to `Cc1ccc(NC(=O)Nc2ccc(OC(C)(C)C(=O)O)cc2)cc1`, for which the P50 in assay [2] was 26 mmHg; in assay [8] it was 15.5 mmHg. The Ratio in [3] is 2.88 and 1.72.
With `CC(C)(Oc1ccc(CCNC(=O)c2ccc(Cl)cc2)cc1)C(=O)O` [BEZAFIBRATE], the P50 came to 14.5 mmHg in [4], 17 mmHg in [1], 9 mmHg in [5] and 14.2 mmHg in assay [2]. Also, in [3], the Ratio was 1.63 [middle of 4 runs].
Regarding `CCOC(=O)Nc1ccc(NC(=O)Nc2ccc(OC(C)(C)C(=O)O)cc2)cc1`, the P50 in assay [2] was 10.5 mmHg; in assay [8], 11.5 mmHg. Besides, the Ratio in [3] was 1.61 and 1.27.
Turning to `COc1ccc(NC(=O)Nc2ccc(OC(C)(C)C(=O)O)cc2)cc1OC`, the P50 worked out at 14.5 mmHg in assay [2] and 8.5 mmHg in assay [8]. The Ratio in assay [3] was 2.07 and 1.
Regarding `CC(C)(Oc1ccc(NC(=O)Nc2ccc(Cl)cc2Cl)cc1)C(=O)O`, the P50 in assay [4] was 21.25 mmHg; in [6], 14.75 mmHg; in [7] it was 9.75 mmHg; in assay [5], 15.5 mmHg. In assay [3], the Ratio was 2.04 [middle of 4 runs].
Consider `CC(C)(Oc1ccc(NC(=O)Nc2cc(Cl)c(Cl)c(Cl)c2)cc1)C(=O)O`, for which the P50 in assay [9] was 27.5 mmHg; in [10], 35 mmHg; in [6], 60 mmHg; in assay [11], 16.2 mmHg; in assay [12], 28.5 mmHg; in assay [7], 57.2 mmHg.
As for `CC(C)(Oc1ccc(NC(=O)Nc2ccc(O)cc2)cc1)C(=O)O`, the P50 in assay [2] is 11 mmHg; in [8], 8.5 mmHg. Further, the Ratio in assay [3] was 1.68 and 1.21.
As to `CC(C)(Oc1ccc(NC(=O)COc2ccc(Cl)cc2)cc1)C(=O)O`, the P50 in assay [2] worked out at 9.25 mmHg; in [8], 17.5 mmHg. Also, in [3], the Ratio is 1.27 and 1.84.
With `CC(C)(Oc1ccc(NC(=O)Nc2ccccc2)cc1)C(=O)O`, the P50 in [2] and in [8] was 10 mmHg throughout. Besides, the Ratio in [3] is 1.42 and 1.05.
In the case of `CC(C)(Oc1ccc(NC(=O)CNC(=O)c2ccc(Cl)cc2)cc1)C(=O)O`, the P50 was 8.5 mmHg in assay [2] and 12 mmHg in assay [8]. The Ratio in assay [3] is 1.14 and 1.36.
On to `CC(C)(Oc1ccc(-c2ccccc2)cc1)C(=O)O`, for which the P50 in assay [2] turned out to be 7 mmHg; in assay [8], 15.5 mmHg. Besides, the Ratio in [3] is 1 and 1.63.
As to `CC(C)(Oc1ccc(CC(NC(=O)c2ccc(Cl)cc2)C(=O)O)cc1)C(=O)O` (stereo unspecified), the P50 in assay [2] worked out at 7.5 mmHg; in assay [8], 12 mmHg. Also, the Ratio in assay [3] was 1.07 and 1.26.
Consider `CC(C)(Oc1ccc(NC(=O)Nc2ccc(C=O)cc2)cc1)C(=O)O`, for which the P50 worked out at 15 mmHg in [2] and 20.5 mmHg in assay [8]. The Ratio in assay [3] was 2.3 and 2.15.
Take `Cc1ccc(NC(=O)Nc2ccc(OC(C)(C)C(=O)O)cc2)cc1C`: the P50 in [4] amounted to 14.5 mmHg; in assay [5] it was 16.5 mmHg; in assay [2] it was 27.2 mmHg; in [8], 18.5 mmHg. Also, the Ratio in assay [3] was 2.53 [middle of 4 runs].
For `COc1ccc(NC(=O)Nc2ccc(OC(C)(C)C(=O)O)cc2)cc1`, the P50 in [2] amounted to 19 mmHg; in [8], 12.5 mmHg. Also, the Ratio in assay [3] was 2.11 and 1.25.
`CC(C)(Oc1ccc(NC(=O)Nc2cc(F)cc(F)c2)cc1)C(=O)O`: the P50 in assay [4] stood at 15 mmHg; in [1], 21 mmHg; in assay [5], 12.2 mmHg; in assay [2], 15.2 mmHg. Moreover, the Ratio in [3] was 1.99 [middle of 4 runs].
As for `CC(C)(Oc1ccc(NC(=O)Nc2cc(Cl)ccc2Cl)cc1)C(=O)O`, the P50 in assay [4] worked out at 23.75 mmHg; in [6] it was 15.83 mmHg; in assay [7] it was 11.5 mmHg; in assay [5], 18 mmHg. The Ratio in assay [3] was 2.56 [middle of 4 runs].
Consider `Cc1cc(C)c(NC(=O)Nc2ccc(OC(C)(C)C(=O)O)cc2)c(C)c1`, for which the P50 is 6.5 mmHg in assay [2] and 12 mmHg in assay [8]. In assay [3], the Ratio was 1 and 1.26.
Regarding `CC(C)(Oc1ccc(NS(=O)(=O)Cc2ccccc2)cc1)C(=O)O`, the P50 in assay [2] is 9.16 mmHg; in assay [8], 11.5 mmHg. Also, the Ratio in [3] is 1.34 and 1.64.
Regarding `CC(C)(Oc1ccc(NC(=O)c2ccc(Cl)cc2)cc1)C(=O)O`, the P50 in [1] was 37.5 mmHg and 19 mmHg; in [5] it was 27 mmHg; in [2], 39 mmHg. Also, the Ratio in [3] was 5.35 [middle of 4 runs].
With `CC(=O)Oc1ccc(NC(=O)Nc2ccc(OC(C)(C)C(=O)O)cc2)cc1`, the P50 in [2] worked out at 11.5 mmHg; in assay [8] it was 16 mmHg. The Ratio in assay [3] is 1.64 and 1.77.
Turning to `CC(C)(Oc1ccc(NC(=O)Nc2cccc(Cl)c2Cl)cc1)C(=O)O`, the P50 came to 18.5 mmHg in [6], 12.5 mmHg in assay [7] and 16 mmHg in assay [5]. In assay [3], the Ratio was 2.46 [middle of 4 runs].
Turning to `CC(C)(Oc1ccc(NC(=N)Nc2ccc(Cl)cc2)cc1)C(=O)O`, the figures for the P50 in assay [2] and in assay [8] were 9 mmHg and 16 mmHg, respectively. Moreover, the Ratio in [3] is 1.14 and 1.39.
Consider `CC(C)(Oc1ccc(NC(=O)Nc2ccc(Cl)cc2)cc1)C(=O)O`, for which the P50 was determined as 21.8 mmHg in assay [2] and 19.5 mmHg in assay [8]. Besides, in [3], the Ratio is 2.7 and 1.64.
With `CC(C)(Oc1ccc(NC(=O)Nc2cc([N+](=O)[O-])ccc2Cl)cc1)C(=O)O`, the results for the P50 in [2] and in assay [8] were 23.5 mmHg and 40 mmHg, respectively. Further, the Ratio in assay [3] was 3.61 and 4.21.
For the compound `CC(C)(Oc1ccc(NC(=O)Nc2cccc(Cl)c2)cc1)C(=O)O`, the values for the P50 in [2] and in assay [8] were 22 mmHg and 17.75 mmHg, respectively. Moreover, in [3], the Ratio is 2.89 and 1.5.
For `CC(C)(Oc1ccc(NC(=O)Nc2ccccc2Cl)cc1)C(=O)O`, the P50 in [2] turned out to be 14.2 mmHg; in assay [8], 16.2 mmHg. In [3], the Ratio is 1.75 and 1.42.
Consider `CC(C)(Oc1ccc(NC(=O)Nc2ccc(C(=O)O)cc2)cc1)C(=O)O`, for which the P50 in [2] came to 8 mmHg; in assay [8], 9 mmHg. Moreover, the Ratio in [3] was 1.14 and 1.
Regarding `COc1cc(NC(=O)Nc2ccc(OC(C)(C)C(=O)O)cc2)cc(OC)c1OC`, the results for the P50 in assay [2] and in assay [8] were 11.5 mmHg and 9.5 mmHg, respectively. In assay [3], the Ratio was 1.64 and 1.05.
For `CC(C)(Oc1ccc(NC(=O)Nc2cc(Cl)cc(Cl)c2)cc1)C(=O)O`, the P50 was found to be 51 mmHg in [4], 22.75 mmHg in assay [6], 20.5 mmHg in assay [7] and 44.5 mmHg in assay [5]. Also, the Ratio in assay [3] is 4.43 [middle of 4 runs].
Take `CC(C)(Oc1ccc(NC(=O)c2cc(Cl)cc(Cl)c2)cc1)C(=O)O`: the P50 in [4] was 19.66 mmHg; in assay [1] it was 25.33 mmHg; in [5], 12.2 mmHg; in assay [2] it was 16 mmHg. In assay [3], the Ratio is 2.34 [middle of 4 runs].
On to `CC(C)(Oc1ccc(NC(=O)Nc2ccc(Cl)c([N+](=O)[O-])c2)cc1)C(=O)O`, for which the P50 in assay [4] was 40 mmHg; in assay [1] it was 52.5 mmHg; in assay [5], 30 mmHg; in [2], 43.5 mmHg. In assay [3], the Ratio is 5.43 [middle of 4 runs].

Source of the values: ChEMBL document CHEMBL1124654, “Synthesis and investigation of effects of 2-[4- [[(arylamino)carbonyl]amino]phenoxy]-2-methylpropionic acids on the affinity of hemoglobin for oxygen: structure-activity relationships” (1989).
